From PubChem
Shown are actives, neighbours in structure and some others; about 0.77% of the full set was active somewhere.
bIAP inhibitor – intestinal alkaline phosphatase (bovine) inhibition. AID 1019. purified bovine IAP, CDP-star luminescence, 30 min. 190,000 tested, under 10 active. inhibition, % at 20 µM;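 active = over 50% inhibition of intestinal alkaline phosphatase at 20 µM in the single-dose screen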
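Incubation: 30 min reaction at room temperature / Material: purified bovine intestinal alkaline phosphatase (IAP) enzyme / Input: enzyme at 1/65,000,000 dilution / Dosing: 20 µM single dose / Signal: CDP-star luminescence signal / Reagent: CDP-star chemiluminescent phosphatase substrate, 30 µM final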
hIAP act – human IAP activation. 330,000 compounds, 0.16% hits. activation factor at 10 µM. purified human IAP, CDP-Star luminescence, 30 min; active compounds read high; 1 = vehicle-only enzyme, 0 = enzyme-free background. P09923;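 active = activation factor of the enzyme at least 2-fold when tested at 20 µM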
Target sequence (P09923 whole entry, looked up): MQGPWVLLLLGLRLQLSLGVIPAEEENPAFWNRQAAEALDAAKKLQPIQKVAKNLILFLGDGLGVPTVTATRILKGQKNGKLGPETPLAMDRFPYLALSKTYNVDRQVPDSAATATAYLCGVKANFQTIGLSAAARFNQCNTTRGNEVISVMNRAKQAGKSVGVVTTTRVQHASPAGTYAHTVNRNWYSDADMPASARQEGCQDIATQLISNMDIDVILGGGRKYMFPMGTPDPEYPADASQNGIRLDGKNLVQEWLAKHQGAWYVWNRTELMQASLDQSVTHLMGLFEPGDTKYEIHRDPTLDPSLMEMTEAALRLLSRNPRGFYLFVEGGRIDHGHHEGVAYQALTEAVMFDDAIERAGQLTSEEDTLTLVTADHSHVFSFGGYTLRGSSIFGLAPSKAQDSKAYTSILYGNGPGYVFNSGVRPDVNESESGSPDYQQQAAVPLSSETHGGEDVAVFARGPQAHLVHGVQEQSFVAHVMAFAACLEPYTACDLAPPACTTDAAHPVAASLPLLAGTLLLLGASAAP
bIAP activator – increases bovine intestinal alkaline phosphatase activity; purified bovine IAP, CDP-star luminescence, 30 min; active compounds read high; fold of DMSO-control signal, blank-subtracted; activation factor at 20 µM; 200,000 compounds, 0.17% hits; AID 1016;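 active = activation factor of 2 or more at 20 µM, a signal rise over negative controls twice the positive control's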
mIAP act – increases mouse intestinal alkaline phosphatase activity. AID 2805. activation factor at 10 µM. muIAP, CDP-Star luminescence, 30 min; active compounds read high; 1 = vehicle-only enzyme signal, 0 = enzyme-free wells. 330,000 compounds, 0.24% hits;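 active = activation factor of at least 2 at 20 µM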
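Assay system: mouse IAP enzyme / Compound: DMSO-dissolved test compounds / Timing: 30 min, room temperature / Measured by: luminescence from enzymatic CDP-Star hydrolysis / Control set: DMSO-only wells, enzyme-free buffer wells as negative control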
mIAP inh – blocks mouse intestinal alkaline phosphatase. purified mouse IAP, CDP-Star luminescence, 30 min. inhibition, % at 10 µM. AID 2806. 330,000 compounds, 0.2% hits;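 active = inhibition of at least 40% at 10 µM in the primary screen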;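 note: plate controls were DMSO with enzyme for no effect and no enzyme wells for full effect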
hIAP block – human IAP inhibition; P09923; purified IAP, CDP-Star luminescence, 30 min; inhibition, % at 10 µM; 330,000 compounds, 0.12% hits;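 active = inhibition reaching a set limit with compound at 10 µM in the primary screen, cut at about 35% in these data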;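 note: plate controls were DMSO wells with enzyme for no effect and no-enzyme buffer wells for full effect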
Numbers without * were called inactive; i = inactive; . = not tested or not shown.

SMILES | bIAP inhibitor | hIAP act | bIAP activator | mIAP act | mIAP inh | hIAP block
COc1ccc(N2C(=O)N3[C@H](c4cccc(C)c4)[C@@H]4C(=O)N(Cc5ccccc5)C(=O)[C@@H]4[C@]3(Cc3ccccc3)C2=O)cc1 | . | 1.2 | . | 1.1 | -6 | -18
CCCCCCC(C)NC(=S)Nc1cc(S(=O)(=O)N(C)C)ccc1C (centres undefined) | -21 | 1.1 | 1.2 | 4.8* | -381 | -14
COc1ccccc1NC(=S)NC(=O)/C=C/c1ccco1 | 5 | 0.91 | 1 | 0.58 | 42* | 9
Cc1ccc(S(=O)(=O)N(C)C)cc1NC(=S)NC1CCCC(C)C1C (centres undefined) | 0 | 1.1 | 1 | 2.8* | -184 | -12
CCOc1ccc(-c2n[nH]c(=S)o2)cc1 | -23 | 1.2 | 1.2 | 0.56 | 44* | -22
CN(C)S(=O)(=O)c1cccc(C(=O)Nc2n[nH]c(C(F)(F)F)n2)c1 | . | 0.95 | . | 0.98 | 2 | 5
COc1ccccc1/C=C/C=N/n1c(-c2ccccn2)n[nH]c1=S | . | 0.95 | . | 0.96 | 4 | 4
CCC(C)n1c(SCc2ccccc2)nc2ccsc2c1=O (centres undefined) | -5 | 0.9 | 1 | 0.98 | 2 | 10
Cc1ccc(NC(=O)Nc2ccccc2F)cc1S(=O)(=O)N1CCOCC1 | . | 1.1 | . | 2.6* | -158 | -15
C=CCC1(N(C(C)=O)c2ccccc2C)CCCCC1 | -3 | 1 | 1 | 0.97 | 3 | -1
CCOc1ccccc1NC(=S)N1C2CCC1CC(NC(=O)NC13CC4CC(CC(C4)C1)C3)C2 (centres undefined) | -55 | 0.97 | 1.6 | 2.1* | -112 | 3
N#Cc1c(N)sc(=S)c2c1CCCCC2 | 12 | 1 | 0.9 | 0.52 | 48* | -4
COc1ccc(OCC(=O)N2CCC(n3nccc3NC(=O)C3CC3)CC2)cc1 | . | 0.71 | . | 1 | -3 | 29
Cc1cccc(OCCCCCn2ccnc2)c1C | -202 | 1 | 3* | 1.1 | -6 | 0
CCn1nc(C)c(/C=N\NC(=O)c2ccc3c(c2)OCO3)c1C | 4 | 1.1 | 1 | 0.95 | 5 | -7
O=Cc1[nH]c2ccccc2c1N(C(=O)CCl)c1ccc([N+](=O)[O-])cc1 | . | 0.65 | . | 0.97 | 3 | 35*
COc1ccccc1NC(=S)NC1CCCCCCCCCCC1 | . | 1.6 | . | 2.3* | -134 | -61
Cc1cccc(NC(=S)NCCSc2ccc(Cl)cc2)c1 | 40 | 1.1 | 0.6 | 2.2* | -123 | -14
CC1CCC(NC(=O)COC(=O)c2ccco2)CC1 (centres undefined) | . | 1.1 | . | 1.1 | -8 | -14
COc1ccc(S(=O)(=O)N2CCC(C(=O)Nc3cccc(Cl)c3)CC2)cc1OC | 1 | 1.1 | 1 | 2.8* | -176 | -11
O=C(Nc1ccccc1)NC1(C(=O)N2CCN(C(=O)c3ccco3)CC2)CCCCC1 | i | 1 | 6.3* | 1.2 | -16 | -4
CC(C)(C)c1ccc(OCCNC(=S)Nc2ccccc2)cc1 | 8 | 0.98 | 0.9 | 2.4* | -136 | 2
CSCCC(NS(=O)(=O)c1ccccc1F)C(=O)N1CCCCCC1 (centres undefined) | . | 1.2 | . | 1.1 | -5 | -20
CC(NCc1cc(Br)ccc1OCC(N)=O)C12CC3CC(CC(C3)C1)C2 (centres undefined) | . | 1.1 | . | 1 | -3 | -11
CSc1nnc(-c2ccccc2)c(-c2ccccc2)n1 | . | 1.2 | . | 1 | -5 | -19
FC(F)Sc1ccc(NC(=S)NCC2CCCCC2)cc1 | . | 0.91 | 0.3 | 3.3* | -228 | 9
